ChEMBL document CHEMBL4373700, “Synthesis and Structure-Activity Relationship Correlations of Gnidimacrin Derivatives as Potent HIV-1 Inhibitors and HIV Latency Reversing Agents” (J Med Chem, 2019)

What was measured:
MT4 = assay: Cytotoxicity against human MT4 cells measured after 3 days by CytoTox-Glo assay; type: cell-based; conditions: mt4, 72 h
Summary of the method: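 MT4 cells cultured with a range of compound concentrations for 3 days. Viability by CytoTox-Glo, run per the manufacturer's protocol. CC50 is the concentration causing a 50% drop in viability.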

[1] = Agonist activity at Protein kinase C in human MT4 cells infected with HIV-1 NL4-3 assessed as inhibition of viral replication measured on day 3 post-infection by Nano-Glo luciferase assay
[2] = Half-life in Sprague-Dawley rat plasma at 0.05 mM measured up to 24 hrs by LCMS analysis; type: ADME, cell-free; conditions: 50 µM
Summary of the method: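 Sprague Dawley rat plasma (sodium heparin) prewarmed 10 min at 37 °C. Compound added from 5 mM DMSO stock to a final 0.05 mM. Samples taken at 0, 0.5, 1, 2, 4, 6, 10 and 24 h, deproteinized with 2 volumes MeOH, centrifuged and filtered. Analysis by LCMS (C18, isocratic, ESI). Mean of three independent experiments.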

Protein kinase C (PKC) = assay: Agonist activity at Protein kinase C in human U1 cells infected with HIV-1 NL4-3 assessed as induction of HIV-1 p24 production after 72 hrs by ELISA; type: cell-based
Summary of the method: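 Latency model: U1 cells (2 × 10^5 cells/mL) incubated with a range of compound concentrations at 37 °C for 72 h. p24 in the supernatant measured by ELISA. EC50 is the concentration giving 50% of maximal p24 induction, from nonlinear regression.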

| Compound | CC50 (MT4) | IC50 [1] | t1/2 [2] | EC50 (Protein kinase C (PKC)) |
| --- | --- | --- | --- | --- |
| C=C(C)[C@]12C[C@@H](COC(=O)c3ccccc3)[C@@]34OC5(O[C@@H]1[C@@H]3[C@@H]1O[C@]1(CO)[C@@H](O)[C@@]1(O)[C@H]4[C@H]([C@H](C)[C@@H]1OC(=O)c1ccccc1)[C@H](C)CCCCCC[C@H]5OC(C)=O)O2 | > 1 nM | 0.09 nM |  |  |
| C=C(C)[C@]12C[C@@H](COC(=O)c3ccccc3)[C@@]34OC5(O[C@@H]1[C@@H]3[C@@H]1O[C@]1(CO)[C@@H](O)[C@@]1(O)[C@H]4[C@H]([C@H](C)[C@@H]1OC(=O)c1ccc3ccccc3c1)[C@H](C)CCCCCC[C@H]5O)O2 | > 1 nM | 0.15 nM | 26.17 h |  |
| C=C(C)[C@]12C[C@@H](COC(=O)c3ccccc3)[C@@]34OC5(O[C@@H]1[C@@H]3[C@@H]1O[C@]1(CO)[C@@H](O)[C@@]1(O)[C@H]4[C@H]([C@H](C)[C@@H]1OC(=O)c1ccccc1)[C@H](C)CCCCCC[C@H]5OC(=O)c1ccc([N+](=O)[O-])cc1)O2 | > 1 nM | > 1 nM |  |  |
| C=C(C)[C@]12C[C@@H](COC(=O)c3ccccc3)[C@@]34OC5(O[C@@H]1[C@@H]3[C@@H]1O[C@]1(COC(=O)[C@@]13CC[C@@](C)(C(=O)O1)C3(C)C)[C@@H](O)[C@@]1(O)[C@H]4[C@H]([C@H](C)[C@@H]1OC(=O)c1ccccc1)[C@H](C)CCCCCC[C@H]5O)O2 | > 1 nM | > 1 nM |  |  |
| C=C(C)[C@]12C[C@@H](COC(=O)c3ccccc3)[C@@]34OC5(O[C@@H]1[C@@H]3[C@@H]1O[C@]1(CO)[C@@H](OC(=O)c1ccccc1)[C@@]1(O)[C@H]4[C@H]([C@H](C)[C@@H]1OC(=O)c1ccccc1)[C@H](C)CCCCCC[C@H]5O)O2 | > 1 nM | > 1 nM |  |  |
| C=C(C)[C@]12C[C@@H](CO)[C@@]34OC5(O[C@@H]1[C@@H]3[C@@H]1O[C@]1(CO)[C@@H](O)[C@@]1(O)[C@H]4[C@H]([C@H](C)[C@@H]1O)[C@H](C)CCCCCC[C@H]5O)O2 | > 1 nM | > 1 nM |  |  |
| C=C(C)[C@]12C[C@@H](COC(=O)c3ccccc3)[C@@]34OC5(O[C@@H]1[C@@H]3[C@@H]1O[C@]1(COC(=O)C(C)(C)CC(=O)O)[C@@H](O)[C@@]1(O)[C@H]4[C@H]([C@H](C)[C@@H]1OC(=O)c1ccccc1)[C@H](C)CCCCCC[C@H]5O)O2 | > 1 nM | > 1 nM |  |  |
| C=C(C)[C@]12C[C@@H](COC(=O)c3ccccc3)[C@@]34OC5(O[C@@H]1[C@@H]3[C@@H]1O[C@]1(CO)C(=O)[C@@]1(O)[C@H]4[C@H]([C@H](C)[C@@H]1OC(=O)c1ccccc1)[C@H](C)CCCCCC[C@H]5O)O2 | > 1 nM | > 1 nM |  | > 3.9 nM |
| CC(C)[C@]12C[C@@H](COC(=O)c3ccccc3)[C@@]34OC5(O[C@@H]1[C@@H]3[C@@H]1O[C@]1(CO)[C@@H](O)[C@@]1(O)[C@H]4[C@H]([C@H](C)[C@@H]1OC(=O)c1ccccc1)[C@H](C)CCCCCC[C@H]5O)O2 | > 1 nM | 0.18 nM |  |  |
| C=C(C)[C@]12C[C@@H](COC(=O)c3ccccc3)[C@@]34OC5(O[C@@H]1[C@@H]3[C@@H]1O[C@]1(COC(=O)c1ccccc1)[C@@H](O)[C@@]1(O)[C@H]4[C@H]([C@H](C)[C@@H]1OC(=O)c1ccccc1)[C@H](C)CCCCCC[C@H]5OC(=O)c1ccccc1)O2 | > 1 nM | > 1 nM |  |  |
| C=C(C)[C@]12C[C@@H](COC(=O)c3ccccc3)[C@@]34OC5(O[C@@H]1[C@@H]3[C@@H]1O[C@]1(CO)[C@@H](O)[C@@]1(O)[C@H]4[C@H]([C@H](C)[C@@H]1OC(=O)c1ccccc1)[C@H](C)CCCCCC[C@H]5OC(=O)c1ccc3ccccc3c1)O2 | > 1 nM | > 1 nM |  |  |
| C=C(C)[C@]12C[C@@H](COC(=O)c3ccccc3)[C@@]34OC5(O[C@@H]1[C@@H]3[C@@H]1O[C@]1(COC(=O)c1ccccc1)[C@@H](O)[C@@]1(O)[C@H]4[C@H]([C@H](C)[C@@H]1OC(=O)c1ccccc1)[C@H](C)CCCCCC[C@H]5O)O2 | > 1 nM | > 1 nM |  |  |
| C=C(C)[C@]12C[C@@H](COC(=O)c3ccccc3)[C@@]34OC5(O[C@@H]1[C@@H]3[C@@H]1O[C@]1(COC(=O)/C=C/c1ccc(OC)cc1)[C@@H](O)[C@@]1(O)[C@H]4[C@H]([C@H](C)[C@@H]1OC(=O)c1ccccc1)[C@H](C)CCCCCC[C@H]5O)O2 | > 1 nM | > 1 nM |  |  |
| C=C(C)[C@]12C[C@@H](COC(=O)c3ccccc3)[C@@]34OC5(O[C@@H]1[C@@H]3[C@@H]1O[C@]1(COC(=O)C1(C)COC(C)(C)OC1)[C@@H](O)[C@@]1(O)[C@H]4[C@H]([C@H](C)[C@@H]1OC(=O)c1ccccc1)[C@H](C)CCCCCC[C@H]5O)O2 | > 1 nM | > 1 nM |  |  |
| C=C(C)[C@]12C[C@@H](COC(=O)c3ccccc3)[C@@]34OC5(O[C@@H]1[C@@H]3[C@@H]1O[C@]1(CO)[C@@H](O)[C@@]1(O)[C@H]4[C@H]([C@H](C)[C@@H]1OC(=O)c1ccccc1)[C@H](C)CCCCCC[C@H]5OC(=O)c1ccc(OC)cc1)O2 | > 1 nM | > 1 nM |  |  |
| C=C(C)[C@]12C[C@@H](COC(=O)c3ccccc3)[C@@]34OC5(O[C@@H]1[C@@H]3[C@@H]1O[C@]1(CO)[C@@H](O)[C@@]1(O)[C@H]4[C@H]([C@H](C)[C@@H]1OC(=O)c1ccccc1)[C@H](C)CCCCCC[C@H]5OC(=O)/C=C/c1ccccc1)O2 | > 1 nM | > 1 nM |  |  |
| C=C(C)[C@]12C[C@@H](COC(=O)c3ccccc3)[C@@]34OC5(O[C@@H]1[C@@H]3[C@@H]1O[C@]1(CO)[C@@H](O)[C@@]1(O)[C@H]4[C@H]([C@H](C)[C@@H]1OC(=O)c1ccc([N+](=O)[O-])cc1)[C@H](C)CCCCCC[C@H]5O)O2 | > 1 nM | 0.22 nM |  |  |
| C=C(C)[C@]12C[C@@H](COC(=O)c3ccccc3)[C@@]34OC5(O[C@@H]1[C@@H]3[C@@H]1O[C@]1(COC(C)=O)[C@@H](O)[C@@]1(O)[C@H]4[C@H]([C@H](C)[C@@H]1OC(=O)c1ccccc1)[C@H](C)CCCCCC[C@H]5O)O2 | > 1 nM | > 1 nM |  |  |
| C=C(C)[C@]12C[C@@H](COC(=O)c3ccccc3)[C@@]34OC5(O[C@@H]1[C@@H]3[C@@H]1O[C@]1(COC(=O)CCC(=O)O)[C@@H](O)[C@@]1(O)[C@H]4[C@H]([C@H](C)[C@@H]1OC(=O)c1ccccc1)[C@H](C)CCCCCC[C@H]5O)O2 | > 1 nM | > 1 nM |  |  |
| C=C(C)[C@]12C[C@@H](COC(=O)c3ccccc3)[C@@]34OC5(O[C@@H]1[C@@H]3[C@@H]1O[C@]1(CO)[C@@H](O)[C@@]1(O)[C@H]4[C@H]([C@H](C)[C@@H]1OC(=O)/C=C/c1ccccc1)[C@H](C)CCCCCC[C@H]5O)O2 | > 1 nM | > 1 nM |  |  |
| C=C(C)[C@]12C[C@@H](COC(=O)c3ccccc3)[C@@]34OC5(O[C@@H]1[C@@H]3[C@@H]1O[C@]1(CO)[C@@H](O)[C@@]1(O)[C@H]4[C@H]([C@H](C)[C@@H]1OC(=O)c1ccccc1)[C@H](C)CCCCCC[C@H]5OC(=O)c1ccccc1)O2 | > 1 nM | > 1 nM |  |  |
| C=C(C)[C@]12C[C@@H](COC(=O)c3ccccc3)[C@@]34OC5(O[C@@H]1[C@@H]3[C@@H]1O[C@]1(CO)[C@@H](O)[C@@]1(O)[C@H]4[C@H]([C@H](C)[C@@H]1OC(=O)c1ccccc1)[C@H](C)CCCCCC[C@H]5OC(=O)/C(C)=C/C)O2 | > 1 nM | > 1 nM |  |  |
| C=C(C)[C@]12C[C@@H](COC(=O)c3ccccc3)[C@@]34OC5(O[C@@H]1[C@@H]3[C@@H]1O[C@]1(COC(C)=O)[C@@H](OC(C)=O)[C@@]1(O)[C@H]4[C@H]([C@H](C)[C@@H]1OC(=O)c1ccccc1)[C@H](C)CCCCCC[C@H]5OC(C)=O)O2 | > 1 nM | > 1 nM |  |  |
| C=C(C)[C@]12C[C@@H](COC(=O)c3ccccc3)[C@@]34OC5(O[C@@H]1[C@@H]3[C@@H]1O[C@]1(CO)[C@@H](O)[C@@]1(O)[C@H]4[C@H]([C@H](C)[C@@H]1OC(=O)c1ccc(OC)cc1)[C@H](C)CCCCCC[C@H]5O)O2 | > 1 nM | 0.17 nM |  |  |
| C=C(C)[C@]12C[C@@H](COC(=O)c3ccccc3)[C@@]34OC5(O[C@@H]1[C@@H]3[C@@H]1O[C@]1(COC(=O)CC(C)(C)C(=O)O)[C@@H](O)[C@@]1(O)[C@H]4[C@H]([C@H](C)[C@@H]1OC(=O)c1ccccc1)[C@H](C)CCCCCC[C@H]5O)O2 | > 1 nM | > 1 nM |  |  |
| C=C(C)[C@]12C[C@@H](COC(=O)c3ccccc3)[C@@]34OC5(O[C@@H]1[C@@H]3[C@@H]1O[C@]1(CO)[C@@H](O)[C@@]1(O)[C@H]4[C@H]([C@H](C)[C@@H]1O)[C@H](C)CCCCCC[C@H]5O)O2 | > 1 nM | > 1 nM |  |  |
| C=C(C)[C@]12C[C@@H](COC(=O)c3ccccc3)[C@@]34OC5(O[C@@H]1[C@@H]3[C@@H]1O[C@]1(CO)[C@@H](OC(C)=O)[C@@]1(O)[C@H]4[C@H]([C@H](C)[C@@H]1OC(=O)c1ccccc1)[C@H](C)CCCCCC[C@H]5O)O2 | > 1 nM | > 1 nM |  |  |
